From ChEMBL document CHEMBL1141573, “Quinolone 3-carboxylic acid pharmacophore: design of second generation HIV-1 integrase inhibitors” (J Med Chem, 2008) come the findings set out here.

Series [1] concerns the target Human immunodeficiency virus type 1 integrase (Human immunodeficiency virus 1) (UniProt Q7ZJM1). The series is described as follows: Inhibition of HIV1 integrase at 100 uM. Summed up:
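Wild-type recombinant IN (200 nM final) preincubated with compound 30 min at 30 °C in buffer with 7.5 mM MnCl2, 10% DMSO, MOPS pH 7.2. Then 20 nM 5′-32P-labeled 21-mer U5 LTR duplex added for 1 h. Reactions quenched with formamide loading dye. Conversion to 19-mer (3′-processing) and strand transfer products gives % inhibition versus DNA alone and DNA plus IN.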

For series [2], the target named is T1, Human immunodeficiency virus type 1 integrase (Human immunodeficiency virus 1, UniProt Q7ZJM1). The series is described as follows: Inhibition of HIV1 integrase strand transfer activity.
For series [3], the target named is T1, Human immunodeficiency virus type 1 integrase. The series is described as follows: Inhibition of HIV1 integrase 3'-end processing activity. Put shortly:
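Wild-type recombinant IN, 200 nM final, preincubated with inhibitor at 30 °C for 30 min in buffer with 7.5 mM MnCl2, 10% DMSO, 25 mM MOPS pH 7.2. Then 20 nM 5′-32P-labeled 21-mer U5 LTR duplex substrate added, incubated a further 1 h. 21-mer to 19-mer conversion gives % inhibition versus DNA-alone and no-drug controls. IC50 from log concentration versus % inhibition.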

Series [4] concerns Human immunodeficiency virus 1. The series is described as follows: Antiviral activity against HIV1 in MT4 cells assessed as inhibition of viral-induced cytopathic effect by MTT method. To be noted: Human immunodeficiency virus 1, MT4. The class given is functional, organism-based. Summed up: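 MT-4 cells (RPMI 1640 with 10% heat-inactivated FCS, 2 mM L-glutamine, 37 °C, 5% CO2) infected with 100–300 CCID50 of HIV-1(IIIB) in presence of 5-fold serial compound dilutions. Viral CPE read by MTT reduction to formazan measured spectrophotometrically. IC50 = concentration giving 50% protection against CPE.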

A short description of series [5]: Cytotoxicity against human MT4 cells. The class given is cell-based. Summed up:
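Viability of mock-infected MT-4 cells after 5 days of incubation, measured by MTT reduction to formazan read spectrophotometrically; CC50 derived.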

Each structure is given as a SMILES string. Calls of active or inactive are those of the source. The calls are words filed in the database; no cut-off is given here.

Sequence of Human immunodeficiency virus type 1 integrase (Human immunodeficiency virus 1) (Q7ZJM1 as listed by the source): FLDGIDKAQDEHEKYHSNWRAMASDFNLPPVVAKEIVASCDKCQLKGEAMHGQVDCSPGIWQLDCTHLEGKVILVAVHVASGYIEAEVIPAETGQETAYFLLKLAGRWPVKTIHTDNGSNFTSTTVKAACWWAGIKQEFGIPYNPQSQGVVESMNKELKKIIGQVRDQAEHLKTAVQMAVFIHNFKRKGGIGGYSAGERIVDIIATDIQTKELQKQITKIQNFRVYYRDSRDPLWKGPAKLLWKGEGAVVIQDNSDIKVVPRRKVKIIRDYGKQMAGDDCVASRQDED
T1 sequence (Q7ZJM1 whole entry): as the sequence (Q7ZJM1 as listed by the source) above

In the case of `O=C(CSc1ncccc1C(=O)O)Nc1cccc2ccccc12`, in series [1], the result was inactive.

With `O=C(O)c1ccccc1NC(=O)c1ccccc1S(=O)(=O)Nc1ccc(Oc2ccccc2)cc1`, the IC50 in series [2] was 18 µM; in series [3], 42 µM.

As for `Cc1ccc2nc(-c3ccc(NC(=O)/C=C/C(=O)O)cc3)sc2c1`, the IC50 came out at 23 µM in series [2] and 48 µM in series [3].

With `Cc1cc(OCn2ccc(C(=O)O)n2)ccc1Cl`, the result in series [1] was inactive.

Take `Cc1ccc(C)c(NC(=O)CSc2ncccc2C(=O)O)c1`: the outcome in series [1] was inactive.

For `CCn1nc(NC(=O)CCCC(=O)O)c2cc3cc(C)ccc3nc21`, the outcome in series [1] was inactive.

Take `COc1cc(CNc2nn[nH]n2)ccc1OCc1c(Cl)cccc1Cl`: in series [1], the result was inactive.

Take `COc1ccc(/C=N/Nc2nc(C(=O)O)cs2)cc1`: the result in series [1] was inactive.

For the compound `CCOc1cc(CNc2nn[nH]n2)ccc1OCc1ccccc1`, the outcome in series [1] was inactive.

In the case of `Cc1nn(-c2ccccc2)c2sc(-c3nnc(SCC(=O)O)o3)cc12`, the result in series [1] was inactive.

With `COc1cc2c(cc1Cc1cccc(Cl)c1F)c(=O)c(C(=O)O)cn2CCO`, in series [4], the EC50 turned out to be 0.017 µM.

Turning to `O=C(O)COc1ccc2c(-c3ccccc3)cc(=O)oc2c1`, the outcome in series [1] was inactive.

Take `COc1ccc(/C=C2\C(=O)N(c3nnn[nH]3)N=C2C)cc1OCc1ccccc1Cl`: the concentration for half-maximal inhibition (IC50) in series [2] stood at 5 µM; in series [3], 14 µM.

For the compound `O=C(O)CCCC(=O)Nc1nc(-c2cccc3ccccc23)cs1`, the result in series [1] was inactive.

Take `COc1cc(CNc2nn[nH]n2)ccc1OCc1cccc(C)c1`: the result in series [1] was inactive.

On to `CCOc1cc(N(CC)CC)ccc1/C=C1\C(=O)N(c2nnn[nH]2)N=C1C`, for which the IC50 was determined as 65 µM in series [2] and 61 µM in series [3].

On to `O=C(O)CSCC(=O)Nc1nc(-c2ccccc2)cs1`, for which, in series [1], the result was inactive.

In the case of `N#Cc1c(-c2ccc(Cl)cc2)cc(-c2ccccc2)nc1SCC(=O)O`, the figures for the IC50 in series [2] and in series [3] were 60 µM and 98 µM, respectively.

For the compound `O=C(Nc1ccccn1)c1ccc(NC(=O)C2CC=CCC2C(=O)O)cc1` (stereo unspecified), in series [1], the result was inactive.

With `COc1cc(CNc2nn[nH]n2)ccc1OCc1ccc(Cl)cc1`, the outcome in series [1] was inactive.

Regarding `CCOc1cc(CNc2nn[nH]n2)cc(Cl)c1OCc1ccc(Cl)cc1`, the results for the IC50 in series [2] and in series [3] were 52 µM and greater than 100 µM, respectively.

In the case of `CCN(C(=O)CCC(=O)O)c1nc(CC(=O)Nc2ccc(Cl)cc2)cs1`, the outcome in series [1] was inactive.

Take `O=C(Nc1ccccc1C(=O)O)c1ccc(CN2CCc3ccccc3C2)cc1`: the outcome in series [1] was inactive.

Take `Cc1ccc2nc(NC(=O)CCC(=O)O)sc2c1`: in series [1], the result was inactive.

`O=C(O)CN1C(=O)/C(=C2\SC(=S)N(C(Cc3ccccc3)C(=O)O)C2=O)c2ccccc21` (stereo unspecified): the figures for the IC50 in series [2] and in series [3] were 66 µM and 92 µM, respectively.

For `CCCn1nc(NC(=O)CCC(=O)O)c2cc3cc(C)ccc3nc21`, the outcome in series [1] was inactive.

For the compound `CCOc1cc(/C=C2\C(=O)N(c3nnn[nH]3)N=C2C)cc(Cl)c1OCC`, the IC50 was determined as 4 µM in series [2] and 7 µM in series [3].

Consider `Cc1ccc(C(=O)O)cc1NC(=O)CSc1nc2ccccc2s1`, for which the figures for the half-inhibitory concentration (IC50) in series [2] and in series [3] were 17 µM and 63 µM, respectively.

Take `Cc1ccc2nc(NC(=O)CSCC(=O)O)sc2c1`: in series [1], the result was inactive.

For the compound `COc1cc(/C=C2\C(=O)N(c3nnn[nH]3)N=C2C)cc(Cl)c1OC`, the figures for the IC50 in series [2] and in series [3] were 4 µM and 5 µM, respectively.

For the compound `COc1cc(CNc2nn[nH]n2)ccc1OCc1cccc(Cl)c1`, the outcome in series [1] was inactive.

Consider `COc1ccc(-c2ccc(-c3nnn(C(C)C(=O)O)n3)cc2)cc1` (stereo unspecified), for which the result in series [1] was inactive.

As for `CCn1c(CNC(=O)CCC(=O)O)cc2ccccc21`, the result in series [1] was inactive.

`CCn1nc(NC(=O)CCC(=O)O)c2cc3cc(C)ccc3nc21`: in series [1], the outcome was inactive.

Regarding `O=C(O)CSc1nc(-c2cccs2)cc(C(F)(F)F)n1`, the IC50 in series [2] and in series [3] was greater than 100 µM in each case.

Take `O=C(O)c1ccccc1SCCSc1ccccc1C(=O)O`: in series [1], the result was inactive.

Turning to `O=C(O)C1CC(=O)N(c2ccc(OCc3ccccc3Cl)cc2)C1` (stereo unspecified), in series [1], the outcome was inactive.

`COc1cc(NC(=O)c2ccc3c(c2)C(=O)N(c2ccccc2OC)C3=O)c(C(=O)O)cc1OC`: in series [1], the result was inactive.

On to `CCOc1cc(CNc2nn[nH]n2)ccc1OCc1ccc(C)cc1`, for which the outcome in series [1] was inactive.

On to `COc1ccc2[nH]c(SCC(=O)Nc3cc(C(=O)O)ccc3C)nc2c1`, for which the outcome in series [1] was inactive.

Take `COc1cc(CNc2nn[nH]n2)ccc1OCc1ccc(C)cc1`: the outcome in series [1] was inactive.

`O=C(O)CSc1nnc(-c2ccco2)c(-c2ccco2)n1`: the IC50 came out at 5 µM in series [2] and 18 µM in series [3].

`O=C(O)c1cccc(OCC(O)Cn2cnc3ccccc32)c1` (stereo unspecified): the result in series [1] was inactive.

On to `COc1cc(CNc2nn[nH]n2)ccc1OCc1ccc(F)cc1`, for which, in series [1], the result was inactive.

Regarding `CC1=NN(c2nnn[nH]2)C(=O)/C1=C\c1cc(Cl)c(O)c(Cl)c1`, the results for the IC50 in series [2] and in series [3] were 13 µM and 11 µM, respectively.

`O=C(O)CSc1nc(-c2ccccc2)cc(C(F)(F)F)n1`: the half-maximal inhibitory concentration (IC50) in series [2] and in series [3] was greater than 100 µM each time.

For `COc1cccc(NC(=O)c2sc3[nH]c(=O)c(C(=O)O)cc3c2N)c1`, the IC50 in series [2] worked out at 43 µM; in series [3] it was 82 µM.

As to `Cc1cc(-c2cccnc2)c(C#N)c(SCC(=O)O)n1`, the result in series [1] was inactive.

As to `O=C(O)c1c[nH]c2ccc(Cc3cccc(Cl)c3F)cc2c1=O`, the concentration for a half-maximal effect (EC50) in series [4] came to 0.805 µM.

Take `O=C(CSc1nnc(-c2ccc(Cl)cc2)n1-c1ccccc1)N/N=C/c1ccccc1C(=O)O`: the result in series [1] was inactive.

`COc1cc(C2NC(C(=O)O)CS2)ccc1OCc1c(Cl)cccc1Cl` (stereo unspecified): the result in series [1] was inactive.

Regarding `Nc1c(C(=O)Nc2ccc(Cl)c(Cl)c2)sc2[nH]c(=O)c(C(=O)O)cc12`, the IC50 was found to be 5 µM in series [2] and 14 µM in series [3].

Regarding `O=C(O)C1CCCCC1C(=O)Nc1ccc(Oc2cccc3ccccc23)cc1` (stereo unspecified), the IC50 was 34 µM in series [2] and greater than 100 µM in series [3]. In series [5], this compound came in with a CC50 of 3.5 µM.

`COc1ccc(-c2nnc(SCC(=O)N/N=C/c3ccccc3C(=O)O)n2-c2ccccc2)cc1OC`: the result in series [1] was inactive.

In the case of `COc1cc2c(cc1Cc1cccc(Cl)c1F)c(=O)c(C(=O)O)cn2[C@@H](CO)C(C)C`, the EC50 in series [4] was found to be 0.0009 µM.

In the case of `O=C(O)C1CC(=O)N(c2ccc(OCc3c(F)cccc3Cl)cc2)C1` (stereo unspecified), the outcome in series [1] was inactive.

Take `Cc1ccc(OCc2nnc(SC(C)C(=O)O)n2-c2ccccc2)cc1` (stereo unspecified): in series [1], the result was inactive.

Turning to `CCOc1cc(/C=C2\C(=O)N(c3nnn[nH]3)N=C2C)ccc1OC`, the half-inhibitory concentration (IC50) in series [2] came to 59 µM; in series [3] it was 75 µM.

As to `O=C(O)CSc1ccc(-c2nc3ccccc3[nH]2)cn1`, the outcome in series [1] was inactive.

For `O=C(O)CSc1nc(Nc2ccccc2)nc(N2CCOCC2)n1`, the IC50 in series [2] and in series [3] was greater than 100 µM each time.

On to `Cc1nc2ccccc2n1CC(O)COc1cccc(C(=O)O)c1` (stereo unspecified), for which, in series [1], the outcome was inactive.

For `O=C(O)CSc1nnc(COc2cccc3ccccc23)o1`, in series [1], the outcome was inactive.

For the compound `O=C(O)CSc1nnc2n(Cc3ccc(F)cc3)c3ccccc3n12`, the result in series [1] was inactive.

`O=C(O)C1CC=CCC1C(=O)Nc1ccc(Cc2ccncc2)cc1` (stereo unspecified): the outcome in series [1] was inactive.

`Cc1ccc2[nH]c(CNC(=O)CCC(=O)O)cc2c1`: the result in series [1] was inactive.

As for `O=C(O)c1cn(CCO)c2ccc(Cc3cccc(Cl)c3F)cc2c1=O`, in series [4], the EC50 came to 0.076 µM.

Turning to `CCOc1cc(C2NC(C(=O)O)CS2)ccc1OCc1cccc(C)c1` (stereo unspecified), in series [1], the outcome was inactive.

Regarding `COc1cc(CNc2nn[nH]n2)ccc1OCc1c(F)cccc1Cl`, the result in series [1] was inactive.

On to `CC(C)[C@H](CO)n1cc(C(=O)O)c(=O)c2cc(Cc3cccc(Cl)c3F)ccc21`, for which the EC50 in series [4] came to 0.007 µM.

`O=C(O)C(O)C(O)c1nc2cc3ccccc3cc2[nH]1` (stereo unspecified): the half-maximal inhibitory concentration (IC50) is 46 µM in series [2] and greater than 100 µM in series [3].
